# Assay results of several laboratories.
# Compare with care: the assays were run in different laboratories.
# Technique: competition with immobilised ligand
# RPS6KA6 C-terminal kinase domain: Ribosomal protein S6 kinase alpha-6, C-terminal kinase domain (RPS6KA6, Homo sapiens, UniProt Q9UK32)
# RPS6KA6 N-terminal kinase domain: Ribosomal protein S6 kinase alpha-6, N-terminal kinase domain (RPS6KA6, Homo sapiens, UniProt Q9UK32)
Compound,target,test,conditions,remaining binding
Cn1nc(C(=O)NCc2ccc(C(=O)O)cc2)cc1-c1ccc2[nH]ccc2c1,RPS6KA6 C-terminal kinase domain,cell-free assay,0.1 µM,85%
CCN1CCN(Cc2ccc(C(=O)Nc3ccc(C)c(Oc4ccc5c(c4)CC(=O)N5)c3)cc2C(F)(F)F)CC1,RPS6KA6 C-terminal kinase domain,binding,1 µM,89%
Nc1ncc2c(n1)-c1c([nH]c3ccc(C#CC4CC4)cc13)CCCC2,RPS6KA6 N-terminal kinase domain,binding,1 µM,78%
Cc1cnc(Nc2ccc(C(=O)N3CCC(N4CCCC4)CC3)cc2)nc1-c1cc2ccccc2s1,RPS6KA6 N-terminal kinase domain,binding,1 µM,30%
CN(c1nccc(-c2cnn3ncccc23)n1)C1CC1,RPS6KA6 N-terminal kinase domain,binding,1 µM,83%
O=C(O)[C@H]1[C@H](Cn2nnc3ccccc3c2=O)CC[C@@H]1C(=O)c1ccc(OCCC2CCOCC2)cc1,RPS6KA6 C-terminal kinase domain,cell-free assay,1 µM,97%
CNC(=O)[C@@H]1CC[C@@H](n2c(-c3ccc4cnccc4c3)nc3ccc(C(=O)NCc4cccc(C(N)=O)c4)cc32)C1,RPS6KA6 C-terminal kinase domain,binding,1 µM,97%
CN(CCCC(F)(F)F)c1nccc(-c2cnn3ncccc23)n1,RPS6KA6 C-terminal kinase domain,binding,1 µM,100%
O=C(c1ccc(Nc2nccc(-c3cc4ccccc4s3)n2)cc1)N1CCC(N2CCCC2)CC1,RPS6KA6 N-terminal kinase domain,binding,1 µM,98%
Cc1c(C(=O)O)cc(-c2ccc(C3CCNCC3)cc2)c2ccc(-c3ccc(C(F)(F)F)cc3)cc12,RPS6KA6 C-terminal kinase domain,binding,1 µM,100%
CN(C)c1nccc(-c2cnn3ncccc23)n1,RPS6KA6 N-terminal kinase domain,binding,1 µM,92%
COc1ncc2cc3ccccc3nc2c1C#N,RPS6KA6 C-terminal kinase domain,cell-free assay,5 µM,73%
O=C(c1ccc(Nc2ncc(Cl)c(-c3ccc(Cl)s3)n2)cc1)N1CCC(N2CCCC2)CC1,RPS6KA6 C-terminal kinase domain,binding,1 µM,83%
c1cnn2ncc(-c3ccnc(N4CCC45COC5)n3)c2c1,RPS6KA6 C-terminal kinase domain,binding,1 µM,66%
COc1ccc2c(c1)O[C@@H](c1ccc(OC)c(OC)c1)C[C@H]2NC(=O)C1(c2ccc3c(c2)OC(F)(F)O3)CC1,RPS6KA6 N-terminal kinase domain,cell-free assay,1 µM,84%
N[C@@H]1CCN(c2nccc(-c3cnn4ncccc34)n2)C1,RPS6KA6 C-terminal kinase domain,binding,1 µM,100%
CN([C@@H]1CCc2c(CC(=O)O)c3ccccc3n2C1)S(=O)(=O)c1ccc(F)cc1,RPS6KA6 C-terminal kinase domain,cell-free assay,1 µM,100%
CN(C)c1nccc(-c2cnc3ncccn23)n1,RPS6KA6 C-terminal kinase domain,binding,1 µM,90%
NS(=O)(=O)c1cc(NC(=O)C2(c3ccccc3Cl)CC2)ccc1Oc1cccc(Cl)c1,RPS6KA6 N-terminal kinase domain,cell-free assay,1 µM,100%
O=C(Nc1c[nH]nc1C(=O)NC1CCNCC1)c1cc(F)cc(F)c1,RPS6KA6 C-terminal kinase domain,binding,1 µM,100%
